From ChEMBL document CHEMBL1811780, “Could LogP be a principal determinant of biological activity in 18-crown-6 ethers? Synthesis of biologically active adamantane-substituted diaza-crowns” (Eur J Med Chem, 2011)
Active and inactive are the calls of the source. No cut-off for these calls is given here.

Tests used:
SW-620 [1] = test: Antiproliferative activity against human SW620 cells after 72 hrs by MTT assay; format: functional; details: SW-620, 72 h
Method in brief: (§1)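 Adherent monolayers grown in DMEM with 10% FBS, 2 mM L-glutamine, penicillin and streptomycin at 37 °C, 5% CO2. Cells seeded on day 0, then given five 10-fold dilutions (10^-8 to 10^-4 mol/L), DMSO at most 0.25%, for 72 h. MTT read at 570 nm. GI50 from linear regression of percentage growth around 50%. Quadruplicate points; mean of three experiments.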

Escherichia coli [2] = test: Antibacterial activity against Escherichia coli assessed as growth inhibition at 10^-4 M after 105 mins; format: functional; details: 1.75 h, read-out: GI
Method in brief: (§2)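 E. coli grown in LB at 37 °C with shaking to OD600 ≈0.1. Culture split into untreated control and four treated aliquots at 10^-4, 10^-5, 10^-6 and 10^-7 M. Grown 105 min (about three mass doublings) at 37 °C. Dilutions in phosphate buffer plated on LB, incubated overnight at 37 °C, CFU counted. % growth inhibition and GI50 derived as for tumour cells. Quadruplicate, at least two experiments.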

HCT-116 = test: Antiproliferative activity against human HCT116 cells after 72 hrs by MTT assay; format: functional; details: HCT-116, 72 h; method in brief: as §1
Bacillus subtilis = test: Antibacterial activity against Bacillus subtilis after 70 mins; format: functional, organism-based
MCF7 = test: Antiproliferative activity against human MCF7 cells after 72 hrs by MTT assay; format: functional; details: MCF7, 72 h; method in brief: as §1
NCI-H460 = test: Antiproliferative activity against human H460 cells after 72 hrs by MTT assay; format: functional; details: NCI-H460, 72 h; method in brief: as §1
MOLT-4 = test: Antiproliferative activity against human MOLT4 cells after 72 hrs by MTT assay; format: functional; details: MOLT-4, 72 h
Method in brief: as §1, with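 “MOLT-4” for “Adherent monolayers”, “suspension in RPMI” for “DMEM”, “Treated with” for “Cells seeded on day 0, then given”, “by” for “from”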

SW-620 [3] = test: Cell cycle arrest in human SW620 cells assessed as accumulation in subG1 phase at 10 uM after 24 to 48 hrs using propidium iodide staining by flow cytometry; format: functional, cell-based
Method in brief: (§3)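 2×10^5 SW 620 cells per well were treated 24 h after seeding, for 24 or 48 h. Attached and floating cells were pooled, fixed in 70% ethanol, then stained with 1 µg/ml PI plus RNase A. 20000 events were acquired by flow cytometry. Phase percentages came from DNA histograms; subG1 is given as a percentage of all counts.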

Escherichia coli [4] = test: Antibacterial activity against Escherichia coli after 105 mins; format: functional; details: 1.75 h; method in brief: as §2
SW-620 [5] = test: Cell cycle arrest in human SW620 cells assessed as S phase reduction at 5 uM after 24 to 48 hrs using propidium iodide staining by flow cytometry; format: functional, cell-based; method in brief: as §3
SW-620 [6] = test: Cell cycle arrest in human SW620 cells assessed as G1 phase delay at 5 uM after 24 to 48 hrs using propidium iodide staining by flow cytometry; format: functional, cell-based; method in brief: as §3
SW-620 [7] = test: Cell cycle arrest in human SW620 cells assessed as S phase reduction at 10 uM after 24 to 48 hrs using propidium iodide staining by flow cytometry; format: functional, cell-based; method in brief: as §3
SW-620 [8] = test: Cell cycle arrest in human SW620 cells assessed as G1 phase delay at 10 uM after 24 to 48 hrs using propidium iodide staining by flow cytometry; format: functional, cell-based; method in brief: as §3
HeLa = test: Antiproliferative activity against human HeLa cells after 72 hrs by MTT assay; format: functional; method in brief: as §1
MIA PaCa-2 = test: Antiproliferative activity against human MIAPaCa2 cells after 72 hrs by MTT assay; format: functional; details: MIA PaCa-2, 72 h; method in brief: as §1
SW-620 [9] = test: Induction of apoptosis in human SW620 cells assessed as late apoptotic cells at 5 uM after 48 hrs using annexin-V/conjugated 7-AAD double staining by flow cytometry (reference value: 1.33%); format: functional
SW-620 [10] = test: Induction of apoptosis in human SW620 cells assessed as viable cells at 10 uM after 48 hrs using annexin-V/conjugated 7-AAD double staining by flow cytometry (reference value: 95.95%); format: functional; details: SW-620, 48 h, read-out: Activity
SW-620 [11] = test: Induction of apoptosis in human SW620 cells assessed as necrotic cells at 5 uM after 48 hrs using annexin-V/conjugated 7-AAD double staining by flow cytometry (reference value: 0.14%); format: functional
SW-620 [12] = test: Induction of apoptosis in human SW620 cells assessed as early apoptotic cells at 10 uM after 48 hrs using annexin-V/conjugated 7-AAD double staining by flow cytometry (reference value: 2.58%); format: functional
SW-620 [13] = test: Induction of apoptosis in human SW620 cells assessed as necrotic cells at 10 uM after 48 hrs using annexin-V/conjugated 7-AAD double staining by flow cytometry (reference value: 0.14%); format: functional
SW-620 [14] = test: Induction of apoptosis in human SW620 cells assessed as viable cells at 5 uM after 48 hrs using annexin-V/conjugated 7-AAD double staining by flow cytometry (reference value: 95.95%); format: functional; details: SW-620, 48 h, read-out: Activity
SW-620 [15] = test: Induction of apoptosis in human SW620 cells assessed as early apoptotic cells at 5 uM after 48 hrs using annexin-V/conjugated 7-AAD double staining by flow cytometry (reference value: 2.58%); format: functional
SW-620 [16] = test: Induction of apoptosis in human SW620 cells assessed as late apoptotic cells at 10 uM after 48 hrs using annexin-V/conjugated 7-AAD double staining by flow cytometry (reference value: 1.33%); format: functional

GI50 (SW-620 [1]) [µM] | IC50 (Bacillus subtilis) [µM] | GI50 (MCF7) [µM] | GI50 (NCI-H460) [µM] | GI50 (HeLa) [µM] | GI50 (MIA PaCa-2) [µM] | SMILES | inhibition of growth at 100 µM (Escherichia coli [2]) [%] | other results
12 | 45.7 | 5 | 14 | – | – | O=C(CC12CC3CC(CC(C3)C1)C2)N1CCOCCOCCN(C(=O)CC23CC4CC(CC(C4)C2)C3)CCOCCOCC1 | < 15 | GI50 (HCT-116): 6 µM; GI50 (MOLT-4): 6 µM
1 | 17 | 2 | 1 | – | – | C(CN1CCOCCOCCN(CCCC23CC4CC(CC(C4)C2)C3)CCOCCOCC1)CC12CC3CC(CC(C3)C1)C2 | 26 | Activity (SW-620 [3]): Active; GI50 (HCT-116): 0.4 µM; GI50 (MOLT-4): 1 µM; GI50 (Escherichia coli [4]): 1000 µM; Activity (SW-620 [5]): Active; Activity (SW-620 [6]): Active; Activity (SW-620 [7]): Active; Activity (SW-620 [8]): Active
> 100 | 1580 | > 100 | > 100 | – | – | c1ccc(CN2CCOCCOCCOCCOCCOCC2)cc1 | – | –
13 | 1580 | 17 | 72 | 28 | 30 | O=C(CCC12CC3CC(CC(C3)C1)C2)N1CCOCCOCCOCCOCCOCC1 | < 15 | –
19 | 129 | 2 | 11 | – | – | O=C(CCC12CC3CC(CC(C3)C1)C2)N1CCOCCOCCN(C(=O)CCC23CC4CC(CC(C4)C2)C3)CCOCCOCC1 | < 15 | GI50 (HCT-116): 6 µM; GI50 (MOLT-4): 3 µM
– | 166 | – | – | – | – | C1CCC2OCCOCCOC3CCCCC3OCCOCCOC2C1 (stereo not given) [ICOSAHYDRODIBENZO[B,K][1,4,7,10,13,16]HEXAOXACYCLOOCTADECINE] | < 15 | –
9 | 25.1 | 8 | 15 | 16 | 12 | C1COCCOCCN(CCC23CC4CC(CC(C4)C2)C3)CCOCCOCCO1 | – | –
– | 1580 | – | – | – | – | CC(C)(C)c1cc2c(c(C(C)(C)C)c1)OCCOCCOc1c(cc(C(C)(C)C)cc1C(C)(C)C)OCCOCCO2 | < 15 | –
– | 1.32 | – | – | – | – | CC(C)(C)C1CCC2OCCOCCOC3CC(C(C)(C)C)CCC3OCCOCCOC2C1 (stereo not given) | < 15 | –
> 100 | 1580 | > 100 | > 100 | > 100 | > 100 | C1COCCOCC23CC4CC(C2)CC(COCCOCCO1)(C4)O3 | – | –
21 | 75.9 | 9 | 12 | – | – | O=C(N1CCOCCOCCN(C(=O)C23CC4CC(CC(C4)C2)C3)CCOCCOCC1)C12CC3CC(CC(C3)C1)C2 | < 15 | –
– | 380 | – | – | – | – | c1ccc(CN2CCOCCOCCN(Cc3ccccc3)CCOCCOCC2)cc1 | < 15 | –
> 100 | 1580 | > 100 | > 100 | – | – | C1COCCOCCOCCOCCOCCN1 | – | –
19 | 25.1 | 21 | 18 | – | – | C1COCCN(CC23CC4CC(CC(C4)C2)C3)CCOCCOCCN(CC23CC4CC(CC(C4)C2)C3)CCO1 | < 15 | –
– | 2 | – | – | – | – | CC(C)(C)c1ccc2c(c1)OCCOCCOc1cc(C(C)(C)C)ccc1OCCOCCO2 | < 15 | –
9 | – | 6 | 15 | 14 | 11 | C(CN1CCOCCOCCOCCOCCOCC1)CC12CC3CC(CC(C3)C1)C2 | – | –
3 | 1580 | 13 | 4 | 17 | 2 | C1COCC23CC4CC(C2)CC(COCCOCC25CC6CC(CC(CO1)(C6)O2)C5)(C4)O3 | < 15 | –
> 100 | 1580 | > 100 | > 100 | > 100 | > 100 | C1COCCOCCNCCOCCOCCN1 | – | GI50 (HCT-116): > 100 µM; GI50 (MOLT-4): > 100 µM
– | 1580 | – | – | – | – | O=C(NCC(=O)N1CCOCCOCCN(C(=O)CNC(=O)OCc2ccccc2)CCOCCOCC1)OCc1ccccc1 | – | –
2.6 | 251 | 4 | 4 | 2.3 | 1.7 | C1COCCN(CCC23CC4CC(CC(C4)C2)C3)CCOCCOCCN(CCC23CC4CC(CC(C4)C2)C3)CCO1 | < 15 | Activity (SW-620 [9]): 2.34%; Activity (SW-620 [3]): Active; viability at 10 µM (SW-620 [10]): 76%; Activity (SW-620 [11]): 0.17%; Activity (SW-620 [12]): 13.72%; Activity (SW-620 [13]): 0.87%; viability at 5 µM (SW-620 [14]): 90%; Activity (SW-620 [5]): Active; Activity (SW-620 [15]): 7.46%; Activity (SW-620 [6]): Active; Activity (SW-620 [7]): Active; Activity (SW-620 [16]): 9.46%; Activity (SW-620 [8]): Active
– | 380 | – | – | – | – | COC(=O)[C@@H](NC(=O)CN1CCOCCOCCN(CC(=O)N[C@@H](C(=O)OC)c2ccccc2)CCOCCOCC1)c1ccccc1 | < 15 | –
– | 380 | – | – | – | – | c1ccc2c(c1)OCCOCCOc1ccccc1OCCOCCO2 | < 15 | –
> 100 | – | > 100 | > 100 | > 100 | > 100 | O=C(CC12CC3CC(CC(C3)C1)C2)N1CCOCCOCCOCCOCCOCC1 | < 15 | –
